The list is not random: actives were taken first. Their share in the collection is about 1.8%.
Rin1 Abl inh = human Rin1-Abl interaction inhibition | P00519+Q13671 | inhibition, % at 7.35 µM | AID 588664 | 360,000 tested, 0.4% active | TR-FRET Rin1/Abl binding, biochemical; in the data active means inhibition above about 5%, passing the limit was not always enough
Tb MetRS inh = Trypanosoma brucei MetRS inhibition; purified T. brucei MetRS, ATP depletion, Kinase-Glo luminescence; inhibition, % at 11.9 µM; 360,000 tested, 0.4% active;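 active means inhibition above a per-plate cutoff of the control wells' mean inhibition plus 3 SD, cut at about 5.5% in these data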;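 further: 0% = DMSO wells median and 100% = median of wells with control inhibitor compound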
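Material: parasite MetRS enzyme / Replication: singlicate, one well per compound / Signal: luminescence of leftover ATP / Schedule: 2 h aminoacylation at 25 °C after 15 min preincubation / Medium: HEPES-MgCl2-KCl buffer plus DTT, spermine, BSA, pyrophosphatase / Doses: 11.9 µM single point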
PG9 binder = small molecules binding HIV-1 gp120 antibody PG9; AID 624416; inhibition, % at 6.7 µM; TR-FRET gp120-PG9 antibody binding; 360,000 tested, 0.43% active; in the data active means inhibition above about 8.5%
Rev-erbA mod = modulates human Rev-erb alpha binding to DNA; 370,000 tested, 0.79% active; P20393; Rev-erbα–FITC-DNA binding, fluorescence polarization, 90 min; activity, % at 10 µM;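 active means activity above about 14%, limit read from the data; passing the limit was not always enough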;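 further: 0% = DMSO wells with 35 nM protein and 100% = DMSO wells with 750 nM protein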
Target sequence (P20393 whole entry, looked up): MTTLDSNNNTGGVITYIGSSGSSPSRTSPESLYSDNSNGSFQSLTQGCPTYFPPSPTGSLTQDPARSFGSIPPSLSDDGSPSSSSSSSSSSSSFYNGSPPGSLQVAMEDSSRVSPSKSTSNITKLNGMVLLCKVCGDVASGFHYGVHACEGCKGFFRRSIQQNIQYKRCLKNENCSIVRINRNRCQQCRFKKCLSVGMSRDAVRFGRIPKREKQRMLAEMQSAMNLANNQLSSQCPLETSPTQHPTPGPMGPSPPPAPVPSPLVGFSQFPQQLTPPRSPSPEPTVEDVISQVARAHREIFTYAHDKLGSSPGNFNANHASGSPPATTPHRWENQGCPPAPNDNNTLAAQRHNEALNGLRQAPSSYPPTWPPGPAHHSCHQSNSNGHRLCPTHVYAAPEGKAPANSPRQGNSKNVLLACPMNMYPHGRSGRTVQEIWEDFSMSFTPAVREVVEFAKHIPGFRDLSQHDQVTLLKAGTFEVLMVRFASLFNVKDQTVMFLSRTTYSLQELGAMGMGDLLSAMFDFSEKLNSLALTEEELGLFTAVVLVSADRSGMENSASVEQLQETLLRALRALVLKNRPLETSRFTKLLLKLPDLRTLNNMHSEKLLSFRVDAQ
Tb MetRS conf = confirmation of Trypanosoma brucei MetRS inhibitors. shares compounds with Tb MetRS inh. 1,400 tested, 93% active. inhibition, % at 11.9 µM. T. brucei MetRS enzyme, luminescence (ATP depletion); in the data active means inhibition above about 7%
Jurkat tox = kills Jurkat cells in T. brucei MetRS counterscreen. shares compounds with Tb MetRS inh. 1,400 tested, 12% active. inhibition, % at 8.3 µM. AID 624413. Jurkat cells viability, ATP luminescence; in the data active means inhibition above about 15%;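 further: 0% = vehicle and 100% = reference inhibitor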
Tb MetRS inh FP = T. brucei MetRS inhibition, orthogonal assay. shares compounds with Tb MetRS inh. purified T. brucei MetRS, fluorescence polarization. inhibition, % at 11.9 µM. 1,400 tested, 44% active; in the data active means inhibition above about 17%;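 further: 0% = vehicle wells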
PG9 bind confirm = confirmation of small molecules binding HIV-1 gp120 antibody PG9; shares compounds with PG9 binder; inhibition, % at 6.7 µM; 1,500 tested, 90% active; TR-FRET PG9 antibody binding, biochemical; AID 651571; in the data active means inhibition above about 9%
PGV04 counter = PGV04 control antibody binding, counter-screen; shares compounds with PG9 binder; TR-FRET PGV04 antibody-gp120 binding, biochemical; inhibition, % at 6.7 µM; 1,500 tested, 95% active; AID 651604; in the data active means inhibition above about 9.5%
Rev-erbA confirm = Rev-erb alpha (human) modulation, hit confirmation; AID 1259319; shares compounds with Rev-erbA mod; Rev-erb alpha FITC-DNA binding, fluorescence polarization, 90 min; activation, % at 25 µM; 3,000 tested, 61% active;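 active means activation at or above a set limit, or at least 3 SD above the negative control mean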;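 further: 0% = 35 nM protein with DMSO and 100% = 750 nM protein high control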
RORg DNA counter = counter-screen for Rev-erb alpha modulators: RORgamma DNA binding | 910 tested, 8% active | purified RORgamma protein-FITC-DNA binding, fluorescence polarization | AID 1259320 | IC50, µM | shares compounds with Rev-erbA mod;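 active means Compounds whose fitted half-maximal concentration for disrupting protein-DNA binding is below 10 micromolar; the record names Rev-erb in its text, so the target is in doubt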
* hit, by the source's call.

Screening CCOC(=O)C1(CC2CC2)CCN(Cc2cn[nH]c2-c2ccccc2)CC1 returned Rin1 Abl inh 4, Tb MetRS inh 0, PG9 binder 0 and Rev-erbA mod -1.
`OC(c1cc(F)cc(Cl)c1)c1ncc(-c2ccc3ccccc3c2)[nH]1` (configuration not stated) gave Rin1 Abl inh 0, Tb MetRS inh 76*, PG9 binder 0, Rev-erbA mod 14*, Tb MetRS conf 92*, Jurkat tox 9, Tb MetRS inh FP 75* and Rev-erbA confirm -4.
Screening CCCC(=O)N1CCC[C@]2(CC[C@H](CCC(=O)OCC)O2)C1 returned Rev-erbA mod -3.
For CCCCn1c(NC(=O)c2ccc(Br)o2)c(S(=O)(=O)c2ccccc2)c2nc3ccccc3nc21 the results were Rin1 Abl inh 2, Tb MetRS inh 6.0*, PG9 binder 14*, Rev-erbA mod -9, Tb MetRS conf 11*, Jurkat tox 1, Tb MetRS inh FP 1, PG9 bind confirm 18* and PGV04 counter 24*.
`CC(=O)Nc1cncc(-c2cnn(CC(C)C)c2)n1` gave Rin1 Abl inh -3, Tb MetRS inh 0, PG9 binder 1 and Rev-erbA mod -7.
For O=C(O)CCCCCn1c(SCC(=O)c2ccc(O)c(O)c2)nc2ccsc2c1=O the results were Rin1 Abl inh -3, Tb MetRS inh 6.2*, PG9 binder 0, Rev-erbA mod 3, Tb MetRS conf 14*, Jurkat tox 0 and Tb MetRS inh FP 36*.
For Cc1[nH]c2ccccc2c1/C=N/Nc1ccc([N+](=O)[O-])cc1 the results were Rin1 Abl inh -1, Tb MetRS inh 9.6*, PG9 binder -1, Rev-erbA mod 22*, Tb MetRS conf 12*, Jurkat tox 9, Tb MetRS inh FP 71* and Rev-erbA confirm 16.
For Cc1ccc(NC(=O)CN(C)C(=O)c2ccc(C(F)(F)F)cc2)cc1 the results were Rin1 Abl inh -1, Tb MetRS inh 6.2*, PG9 binder -2, Rev-erbA mod 6, Tb MetRS conf 26*, Jurkat tox 6 and Tb MetRS inh FP 10.
COCCN1CC(=O)N2C(c3cccc(OC)c3)c3[nH]c4ccccc4c3C[C@H]2C1=O (some centres not stated) was read as Rin1 Abl inh 0, Tb MetRS inh 11*, PG9 binder -2, Rev-erbA mod -7, Tb MetRS conf 24*, Jurkat tox 0 and Tb MetRS inh FP 7.
`O=C(NCc1ccccc1)[C@@H]1CCCN1C(=O)[C@H]1CCCN1C(=O)c1ccccc1C(F)(F)F` gave PG9 binder -1 and Rev-erbA mod -1.
CCSC1=N/C(=C\c2ccc3c(c2)OCO3)C(=O)S1 was read as Rin1 Abl inh 3, Tb MetRS inh -1, PG9 binder 0 and Rev-erbA mod 3.
Screening COc1ccc(NC(=O)c2ccc(-n3cncn3)c([N+](=O)[O-])c2)cc1 returned Rin1 Abl inh 1, Tb MetRS inh 6.2*, PG9 binder -1, Rev-erbA mod 2, Tb MetRS conf 22*, Jurkat tox 1 and Tb MetRS inh FP 8.
`O=C(NN1C(=O)/C(=C/c2ccc(O)cc2)SC1=S)c1cccc(O)c1` gave Rin1 Abl inh -2, Tb MetRS inh 6.7*, PG9 binder -3, Rev-erbA mod 27*, Tb MetRS conf 14*, Jurkat tox 8, Tb MetRS inh FP 24* and Rev-erbA confirm 16.
CCCC(=O)N/C(N)=N/c1nc(C)c2ccccc2n1 was read as Rin1 Abl inh 4, Tb MetRS inh 0, PG9 binder 1 and Rev-erbA mod -5.
For Cc1c(C)c2ccc(OCC(=O)Nc3cccnc3)c(C)c2oc1=O the results were Rin1 Abl inh 5, Tb MetRS inh 0, PG9 binder -1 and Rev-erbA mod 2.
Screening Cc1cc(N2C(=O)C(O)=C(C(=O)c3ccco3)C2c2ccc(Cl)cc2)no1 (configuration not stated) returned Rin1 Abl inh -1, Tb MetRS inh 6.1*, PG9 binder 16*, Rev-erbA mod -2, Tb MetRS conf 4, Jurkat tox 6, Tb MetRS inh FP -3, PG9 bind confirm 30* and PGV04 counter 41*.
For CCOC(CCn1c(SCC(=O)NC2CCCC2)nc2ccccc2c1=O)OCC the results were Rin1 Abl inh 1, Tb MetRS inh 0, PG9 binder 0 and Rev-erbA mod -2.
For CN(C(=O)c1cccc(NC(=O)Cc2ccc(NC(=O)C3CCN(C(=O)C4CCCC4)CC3)cc2)c1)C1CC1 the results were Rin1 Abl inh 0, Tb MetRS inh -1, PG9 binder 0 and Rev-erbA mod 0.
For CCn1c(NCc2cc(OC)ccc2OC)nc2ccccc21 the results were Rin1 Abl inh 2, Tb MetRS inh 9.8*, PG9 binder -1, Rev-erbA mod 5, Tb MetRS conf 20*, Jurkat tox 2 and Tb MetRS inh FP 4.
Cc1noc(C)c1C(=O)Nc1sc2c(c1C(N)=O)CCCCC2 was read as Rin1 Abl inh 1, Tb MetRS inh -1, PG9 binder 0 and Rev-erbA mod -1.
For CCCC/C=C1/[C@H](c2ccccc2)N(C)C2=N[C@@H](c3ccccc3)CC(=O)N21 the results were Rev-erbA mod 3.
For Cc1ccc2[nH]cc(S(=O)(=O)c3ccc(C)c(C)c3)c(=O)c2c1 the results were Rin1 Abl inh -1, Tb MetRS inh 6.8*, PG9 binder -2, Rev-erbA mod 56*, Tb MetRS conf 38*, Jurkat tox 4, Tb MetRS inh FP 9, Rev-erbA confirm 33* and RORg DNA counter >40.
CC(=O)Nc1cccc(-c2ccnc3c2CC(C)(C(=O)Nc2ccc4c(c2)OCO4)O3)c1 (configuration not stated) was read as Rin1 Abl inh -2, Tb MetRS inh 0, PG9 binder 0 and Rev-erbA mod -5.
Screening CC/C(O)=C1\C(=O)CCCC1=NCc1nc2ccccc2[nH]1 returned Rin1 Abl inh 0, Tb MetRS inh 8.9*, PG9 binder -1, Rev-erbA mod -4, Tb MetRS conf 16*, Jurkat tox 2 and Tb MetRS inh FP 5.

Assay outcomes as filed in PubChem.
